# In ChEMBL document CHEMBL4334444, “Studies of Jatrogossone A as a Reactive Oxygen Species Inducer in Cancer Cellular Models” (J Nat Prod, 2019):
# Calls of active or inactive are those of the source. The rule behind the calls is not given here.
# Tests used:
# [1] = system: UoC-B1; assay: Antiproliferative activity against human UOCB1 cells assessed as reduction in cell viability at 0.1 to 250 uM by CellTiter-Glo assay; type: functional, cell-based
# Summary of the method: (§1)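 CellTiter-Glo luminescent viability readout. Cells kept at 37 °C under 5% CO2. HMEC primary cells grown in basal medium with growth kit; leukemia lines and murine BCR-ABL (WT, Bax/Bak DKO) cultured per earlier description. Positive controls: staurosporine 25 μM, gambogic acid 10 μM, a toxic quinoline. At least two biological replicates in technical triplicate; luminescence normalized to untreated controls; EC50 computed.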
# [2] = system: MDA-MB-231; assay: Antiproliferative activity against human MDA-MB-231 cells assessed as reduction in cell viability at 0.1 to 250 uM after 48 hrs by propidium iodide staining based fluorescence assay; type: functional
# Summary of the method: (§2)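 MDA-MB-231 and SUM149 seeded at 6 × 10^4 to 2 × 10^5 cells/well, cultured 24 h, then exposed for 48 h. Cells fixed in cold methanol, stained with 0.4% propidium iodide, fluorescence imaged. Viability expressed as percent surviving cells relative to vehicle wells.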
# [3] = system: KOPN-8; assay: Upregulation of Trx level in human KOPN8 at 1 uM after 3 to 6 hrs by Western blot analysis; type: functional, cell-based
# Summary of the method: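 Western blot of KOPN-8 or MCF-7 lysates, 30 μg protein per lane on 4–12% Bis-Tris SDS-PAGE and transferred to nitrocellulose. Blots were probed with an oxidative stress defense antibody cocktail (catalase, SOD1, Trx, smooth muscle actin) and tubulin, and detected with IR-dye secondaries on a LI-COR Odyssey.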
# [4] = system: SUP-B15; assay: Antiproliferative activity against human SUP-B15 cells assessed as reduction in cell viability at 0.1 to 250 uM by CellTiter-Glo assay; type: functional, cell-based; summary of the method: as §1
# [5] = system: K562; assay: Antiproliferative activity against human K562 cells assessed as reduction in cell viability at 0.1 to 250 uM by CellTiter-Glo assay; type: functional, cell-based; summary of the method: as §1
# [6] = system: KOPN-8; assay: Induction of apoptosis in human KOPN8 cells assessed as increase in cleaved PARP 1 level at 1 to 10 uM after 3 hrs by Western blot analysis; type: functional, cell-based
# Summary of the method: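 Western blot of KOPN-8 and MCF-7 lysates made in RIPA-type buffer (Tris pH 7.5, Triton X-100, deoxycholate, SDS) with protease and phosphatase inhibitors. 30 μg protein per lane was run on 4–12% Bis-Tris SDS-PAGE and transferred to nitrocellulose. Blots were probed for cleaved caspase-7 and PARP-1 and detected with IR-dye secondaries. Menadione served as positive control: 10 μM in KOPN-8, 30 μM in MCF-7. Blots are representative of three independent experiments.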
# [7] = system: PBMC; assay: Cytotoxicity against human PBMC cells assessed as cell viability at >100 uM by CellTiter-Glo assay; type: cell-based; summary of the method: as §1
# [8] = system: B-ALL; assay: Cytotoxicity against BCR-ABL positive p185-positive mouse B-ALL cells expressing human BCL-W assessed as inhibition of cell viability after 24 hrs by AnnexinV-FITC/propidium iodide staining based flow cytometric analysis; type: functional
# [9] = system: KOPN-8; assay: Induction of mitochondrial membrane potential loss in human KOPN8 cells at 30 uM after 24 to 48 hrs by TMRM staining based flow cytometric analysis; type: functional, cell-based
# Summary of the method: (§3)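 TMRM flow cytometry. KOPN-8 (4 × 10^4 or 5 × 10^5 per well) or MCF-7 (2 × 10^4 or 2 × 10^5 per well) were seeded 24 h, then treated 24–48 h. FCCP 10 μM was added 10 min before staining as positive control. Cells were stained with TMRM 100 nM for 0.5 h, then PBS-washed, resuspended in PBS with 1% FBS and analysed by flow cytometry; DAPI flagged compromised cells.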
# [10] = system: KOPN-8; assay: Antiproliferative activity against human KOPN8 cells assessed as reduction in cell viability at 1 to 10 uM by CellTiter-Glo assay; type: functional, cell-based; summary of the method: as §1
# [11] = system: B-ALL; assay: Cytotoxicity against BCR-ABL p185-positive human B-ALL cells harboring MCL-1 triple knock out mutant assessed as inhibition of cell viability after 24 hrs by AnnexinV-FITC/propidium iodide staining based flow cytometric analysis; type: functional
# [12] = system: B-ALL; assay: Cytotoxicity against BCR-ABL p185-positive mouse B-ALL cells transfected with empty vector assessed as inhibition of cell viability after 24 hrs by AnnexinV-FITC/propidium iodide staining based flow cytometric analysis; type: functional
# [13] = Protein binding in human plasma; type: ADME, cell-free; conditions: read-out: PPB (converted)
# [14] = system: UoC-B1; assay: Antiproliferative activity against human UOCB1 cells assessed as reduction in cell viability at 1 to 10 uM by CellTiter-Glo assay; type: functional, cell-based; summary of the method: as §1
# [15] = system: SUM149PT; assay: Antiproliferative activity against human SUM149 cells assessed as reduction in cell viability at >10 uM after 48 hrs by propidium iodide staining based fluorescence assay; type: functional; summary of the method: as §2
# [16] = system: MCF7; assay: Upregulation of Trx level in human MCF7 after 3 to 6 hrs by Western blot analysis; type: functional, cell-based
# Summary of the method: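 MCF-7 cells were exposed to compound for 3 or 6 h. Lysates were made in Tris-HCl pH 7.5 RIPA-type buffer with protease/phosphatase inhibitors and quantified by BCA. 30 μg protein per lane was run on 4–12% Bis-Tris SDS-PAGE in MES and transferred to nitrocellulose. Blots were probed for thioredoxin with tubulin as reference, detected with IR-dye secondaries (1:15 000) and scanned on an infrared imager.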
# [17] = system: KOPN-8; assay: Induction of apoptosis in human KOPN8 cells assessed as increase in late apoptotic cells at 10 uM after 24 hrs by Annexin V-FITC and propidium iodide staining based flow cytometry relative to control; type: functional
# Summary of the method: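 KOPN-8 cells were plated at 1.00 × 10^6 per plate and held 12 h at 37 °C, then treated 24 h; positive control 2 μM staurosporine, vehicle DMSO. Cells were stained with Annexin V-FITC and PI and analysed by flow cytometry (FACSCalibur). Profiles are representative of three independent biological replicates.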
# [18] = system: U2OS; assay: Decrease in cell viability in human U2OS cells incubated for 24 hrs by GF-AFC reagent based ApoTox-Glo triplex assay; type: functional
# Summary of the method: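 ApoTox-Glo Triplex: cells held 12 h at 37 °C, then treated 24 h (100−0.15 μM). Viability/cytotoxicity reagent added, shaken, 30 min at 37 °C; viability read as GF-AFC fluorescence at 400Ex/505Em. Caspase-Glo 3/7 then added, 0.5 h at room temperature, luminescence read. Mean ± SEM of three independent experiments.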
# [19] = system: MCF7; assay: Induction of mitochondrial membrane potential loss in human MCF7 cells at 30 uM after 24 to 48 hrs by TMRM staining based flow cytometric analysis; type: functional, cell-based; summary of the method: as §3
# [20] = system: KOPN-8; assay: Cell cycle arrest in human KOPN8 cells assessed as decrease in accumulation at G1/G0 phase at 10 uM incubated for 24 hrs by propidium iodide staining based flow cytometric analysis relative to control; type: functional; conditions: KOPN-8, 24 h
# Summary of the method: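 KOPN-8 plated at 1.00 × 10^6 cells/plate, held 12 h at 37 °C, treated 24 h at 10 μM; DMSO vehicle and 2 μM staurosporine as controls. Cells fixed in cold methanol, RNase-treated, stained with PI (50 μg/mL); cell-cycle distribution by flow cytometry.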
# [21] = Half life in simulated gastric fluid; type: ADME
smiles,measurement,setting,value
CC1=C2CC(C)(C)/C=C/C(=O)/C(C)=C\C3=C[C@H](C)C[C@]3(O2)C1=O [JATROPHONE],inhibition,[1],Active
same,inhibition,[2],Active
same,Activity,[3],Active
same,inhibition,[4],Active
same,inhibition,[5],Active
same,Activity,[6],Active
CC(=O)O[C@H]1/C2=C/[C@@H](C)C(=O)C[C@H]3[C@@H](/C=C(\C)C(=O)[C@H]2C[C@H]1C)C3(C)C,Activity,[7],Non-Toxic
same,IC50,[8],14.4 µM
same,Activity,[9],Active
same,inhibition,[10],Active
same,IC50,[11],19.6 µM
same,IC50,[12],4.57 µM
same,fraction unbound,[13],0.16
same,inhibition,[14],Active
same,inhibition,[15],Active
same,Activity,[16],Dose-dependent effect
same,Activity,[17],15%
same,inhibition,[18],Dose-dependent effect
same,Activity,[19],inactive
same,inhibition at 10 µM,[20],5%
same,half-life,[21],124 h
